# According to the M2OR odorant receptor database:
# Columns and labels:
# Details in all cases: stereoisomer not certain
# OR8D1 (Homo sapiens) = biological target: T1, OR8D1 (Homo sapiens) (UniProt Q8WZ84)
# T1 sequence (whole entry): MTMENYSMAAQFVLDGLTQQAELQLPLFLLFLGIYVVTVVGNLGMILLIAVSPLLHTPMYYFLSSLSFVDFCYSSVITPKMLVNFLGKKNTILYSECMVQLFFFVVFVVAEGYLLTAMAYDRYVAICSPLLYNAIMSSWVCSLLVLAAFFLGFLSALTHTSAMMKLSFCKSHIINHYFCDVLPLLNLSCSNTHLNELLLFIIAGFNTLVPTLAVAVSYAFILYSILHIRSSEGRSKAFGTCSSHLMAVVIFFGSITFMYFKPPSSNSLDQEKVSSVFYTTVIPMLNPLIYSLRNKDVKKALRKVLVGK
# Outline: (§1)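 Each entry records the cell line, G-protein, co-transfected protein and tags used. Methods varied with the source, often transient luciferase assays in mammalian cell lines. A receptor–molecule pair is called responsive (active) if the original authors judged its signal statistically different from baseline and non-responsive (inactive) otherwise.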
# OR8B8 (Homo sapiens) = OR8B8 (Homo sapiens) (UniProt Q15620)
# Outline: as §1
# OR8D2 (Homo sapiens) = OR8D2 (Homo sapiens) (UniProt Q9GZM6)
# Outline: as §1
# OR8D4 (Homo sapiens) = OR8D4 (Homo sapiens) (UniProt Q8NGM9)
# Outline: as §1
# OR8G1 (Homo sapiens) = OR8G1 (Homo sapiens) (UniProt Q15617)
# Outline: as §1
# OR8G5 (Homo sapiens) = OR8G5 (Homo sapiens) (UniProt Q8NG78)
# Outline: as §1
# OR8B8 L101P = test system: OR8B8 L101P
# Outline: as §1
# OR8D1 C127G L194P = test system: OR8D1 C127G L194P
# Outline: as §1
# OR8D1 L194P = test system: OR8D1 L194P
# Outline: as §1
# OR8D4 C120Y R133K = test system: OR8D4 C120Y R133K
# Outline: as §1
# OR8G1 (Homo sapiens), sequence (Q15617 whole entry): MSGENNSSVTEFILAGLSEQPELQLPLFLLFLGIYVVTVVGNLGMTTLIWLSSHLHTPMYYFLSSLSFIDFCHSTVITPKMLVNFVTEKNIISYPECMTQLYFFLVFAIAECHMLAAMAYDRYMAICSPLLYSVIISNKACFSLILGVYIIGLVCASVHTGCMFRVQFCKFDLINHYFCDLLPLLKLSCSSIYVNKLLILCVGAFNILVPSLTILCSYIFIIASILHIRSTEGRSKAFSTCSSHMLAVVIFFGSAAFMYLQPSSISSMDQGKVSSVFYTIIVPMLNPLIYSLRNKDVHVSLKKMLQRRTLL
# OR8D2 (Homo sapiens), sequence (Q9GZM6 whole entry): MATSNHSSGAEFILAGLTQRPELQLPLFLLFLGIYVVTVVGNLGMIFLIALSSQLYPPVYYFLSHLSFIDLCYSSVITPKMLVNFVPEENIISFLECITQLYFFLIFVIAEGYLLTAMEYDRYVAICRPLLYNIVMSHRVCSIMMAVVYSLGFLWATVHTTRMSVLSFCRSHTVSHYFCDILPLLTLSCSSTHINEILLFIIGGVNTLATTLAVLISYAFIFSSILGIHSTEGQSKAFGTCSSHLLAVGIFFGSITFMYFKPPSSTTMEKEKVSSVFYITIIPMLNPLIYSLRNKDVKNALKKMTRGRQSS
# OR8G5 (Homo sapiens), sequence (Q8NG78 whole entry): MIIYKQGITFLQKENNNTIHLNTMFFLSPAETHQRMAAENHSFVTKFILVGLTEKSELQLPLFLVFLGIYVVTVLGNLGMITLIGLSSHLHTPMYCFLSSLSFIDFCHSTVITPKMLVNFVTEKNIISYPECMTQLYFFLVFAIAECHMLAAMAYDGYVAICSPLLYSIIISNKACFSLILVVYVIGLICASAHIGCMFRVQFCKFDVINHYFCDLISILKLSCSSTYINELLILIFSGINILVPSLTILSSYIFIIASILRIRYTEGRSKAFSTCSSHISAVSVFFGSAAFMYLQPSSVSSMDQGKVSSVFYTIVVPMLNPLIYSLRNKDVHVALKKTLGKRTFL
# OR8B8 (Homo sapiens), sequence (Q15620 whole entry): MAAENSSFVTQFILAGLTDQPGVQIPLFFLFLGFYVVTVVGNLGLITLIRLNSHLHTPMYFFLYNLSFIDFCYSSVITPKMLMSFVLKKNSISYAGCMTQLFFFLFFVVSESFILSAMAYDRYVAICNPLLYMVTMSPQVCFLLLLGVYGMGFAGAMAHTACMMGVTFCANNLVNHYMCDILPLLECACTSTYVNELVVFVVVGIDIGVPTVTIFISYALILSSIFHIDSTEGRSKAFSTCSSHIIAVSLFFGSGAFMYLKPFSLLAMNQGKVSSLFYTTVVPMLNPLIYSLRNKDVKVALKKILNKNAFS
# OR8D4 (Homo sapiens), sequence (Q8NGM9 whole entry): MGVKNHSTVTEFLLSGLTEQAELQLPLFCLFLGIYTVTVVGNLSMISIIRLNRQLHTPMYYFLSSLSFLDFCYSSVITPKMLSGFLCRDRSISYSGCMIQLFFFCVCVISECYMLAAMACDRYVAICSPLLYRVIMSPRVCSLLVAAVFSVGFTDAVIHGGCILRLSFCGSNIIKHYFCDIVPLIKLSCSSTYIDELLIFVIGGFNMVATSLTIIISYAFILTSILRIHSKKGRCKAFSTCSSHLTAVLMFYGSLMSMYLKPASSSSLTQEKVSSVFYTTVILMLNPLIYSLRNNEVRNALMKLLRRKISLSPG
# OR8D1 L194P, sequence (as listed by the source, stated change not applied): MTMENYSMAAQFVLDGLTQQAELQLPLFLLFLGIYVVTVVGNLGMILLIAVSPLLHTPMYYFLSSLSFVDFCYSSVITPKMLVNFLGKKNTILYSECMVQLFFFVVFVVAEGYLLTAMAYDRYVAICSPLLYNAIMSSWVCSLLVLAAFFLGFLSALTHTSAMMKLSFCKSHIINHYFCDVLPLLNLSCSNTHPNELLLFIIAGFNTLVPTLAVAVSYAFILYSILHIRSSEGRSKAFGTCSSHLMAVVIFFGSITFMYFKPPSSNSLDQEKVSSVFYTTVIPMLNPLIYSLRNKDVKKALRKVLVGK
# OR8B8 L101P, sequence (as listed by the source, stated change not applied): as the sequence (Q15620 whole entry) above, with L101P counted along it
smiles,measurement,setting,value
SCc1ccco1,odorant receptor agonist call,OR8D1 (Homo sapiens),inactive
CSSC,odorant receptor agonist call,OR8D1 (Homo sapiens),inactive
COc1ccc(C=O)cc1,odorant receptor agonist call,OR8D1 (Homo sapiens),inactive
O=Cc1ccc2c(c1)OCO2,odorant receptor agonist call,OR8D1 (Homo sapiens),inactive
Cc1c([N+](=O)[O-])c(C)c([N+](=O)[O-])c(C(C)(C)C)c1[N+](=O)[O-],odorant receptor agonist call,OR8B8 (Homo sapiens),inactive
same,odorant receptor agonist call,OR8D1 (Homo sapiens),inactive
same,odorant receptor agonist call,OR8D2 (Homo sapiens),inactive
same,odorant receptor agonist call,OR8D4 (Homo sapiens),inactive
same,odorant receptor agonist call,OR8G1 (Homo sapiens),inactive
same,odorant receptor agonist call,OR8G5 (Homo sapiens),inactive
C=CCc1ccc(OC)cc1,odorant receptor agonist call,OR8D1 (Homo sapiens),inactive
Cc1ccc(O)c(C)c1,odorant receptor agonist call,OR8D1 (Homo sapiens),inactive
NCC(=O)c1ccccc1,odorant receptor agonist call,OR8D1 (Homo sapiens),inactive
CCOC(=O)Cc1ccccc1,odorant receptor agonist call,OR8D1 (Homo sapiens),inactive
Cc1ccccc1O,odorant receptor agonist call,OR8D1 (Homo sapiens),inactive
C=CCSSCC=C,odorant receptor agonist call,OR8D1 (Homo sapiens),inactive
C=CCOC(=O)Cc1ccccc1,odorant receptor agonist call,OR8B8 (Homo sapiens),inactive
same,odorant receptor agonist call,OR8B8 L101P,inactive
same,odorant receptor agonist call,OR8D1 (Homo sapiens),inactive
same,odorant receptor agonist call,OR8D1 C127G L194P,inactive
same,odorant receptor agonist call,OR8D1 L194P,inactive
same,odorant receptor agonist call,OR8D2 (Homo sapiens),inactive
same,odorant receptor agonist call,OR8D4 (Homo sapiens),inactive
same,odorant receptor agonist call,OR8D4 C120Y R133K,inactive
same,odorant receptor agonist call,OR8G1 (Homo sapiens),inactive
same,odorant receptor agonist call,OR8G5 (Homo sapiens),inactive
